Assay [1] has as its system NL4–3 strain of HIV-1 (X4 strain). Put plainly: Anti-HIV-1 entry assay, one-day culture, intracellular p24 antigen in PBMCs. The format is cell-based. The conditions noted are these: unlinked control fragments alone; assay format not stated.
Assay [2] addresses CXCR4 (Homo sapiens, UniProt P61073). Put plainly: CXCR4 internalization assay, CHO-CXCR4-FLAG cells. The class given is cell-based. The conditions noted are these: 1h of treatment at 100 nM. The procedure, abridged: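 CHO cells expressing N-terminally FLAG-tagged CXCR4 washed at 4°C in RPMI 1640 with 0.5% BSA. Seeded 3×10^5/well and exposed at 37°C to graded test compound, with SDF-1α as positive control. Surface receptor stained with anti-FLAG then FITC anti-mouse antibody, each 30 min at 4°C, and read at 485/528 nm. At least three independent experiments, mean ± SEM.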

Residues, ends and D or L forms follow the SMILES beside them.

Sequence of CXCR4 (P61073 whole entry): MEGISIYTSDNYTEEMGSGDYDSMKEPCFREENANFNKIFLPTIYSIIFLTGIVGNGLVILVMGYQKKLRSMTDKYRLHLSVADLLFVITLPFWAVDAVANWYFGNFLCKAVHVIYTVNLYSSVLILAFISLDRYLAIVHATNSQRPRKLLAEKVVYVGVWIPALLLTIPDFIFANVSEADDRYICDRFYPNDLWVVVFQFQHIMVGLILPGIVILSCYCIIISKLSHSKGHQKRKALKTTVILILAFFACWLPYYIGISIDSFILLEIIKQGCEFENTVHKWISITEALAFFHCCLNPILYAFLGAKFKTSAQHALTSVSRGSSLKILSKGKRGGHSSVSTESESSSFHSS

In the case of `C[C@@H](O)[C@H](NC(=O)[C@H](CCCNC(=N)N)NC(=O)[C@@H]1CCCN1C(=O)[C@H](CC(N)=O)NC(=O)[C@H](CC(N)=O)NC(=O)[C@H](CC(N)=O)NC(=O)[C@@H](NC(=O)[C@H](CCCCN)NC(=O)[C@H](CCCNC(=N)N)NC(=O)[C@H](CCCCN)NC(=O)CCCCCN)[C@@H](C)O)C(=O)N[C@@H](CS)C(N)=O` [AR6r] (HELM PEPTIDE1{[NCCCCCC(=O)[*:2]].K.R.K.T.N.N.N.P.R.T.C.[am]}$$$$V2.0), the antiviral activity entry in assay [1] was “did not show any antiviral activity”. In assay [2], SDF-1α showed a CXCR4 internalization of 43.87%.
